Data as given in ChEMBL document CHEMBL3739290, “Thioxo-dihydroquinazolin-one Compounds as Novel Inhibitors of Myeloperoxidase” (ACS Med Chem Lett, 2015).
Active and inactive are the calls of the source. The rule behind the calls is not given here.

How the values were obtained:
Armoracia rusticana = assay: Inhibition of horseradish peroxidase by amplex red assay
How it was run: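 Interference counter-screen: the Amplex Red peroxidase assay was run with HRP (20 nM) in place of human MPO, across a range of compound concentrations. Points are the mean ± SEM of three determinations.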

Myeloperoxidase = biological target: T1, Myeloperoxidase (Homo sapiens, UniProt P05164); assay: Inhibition of human recombinant myeloperoxidase by amplex red assay
T1 sequence (P05164 whole entry): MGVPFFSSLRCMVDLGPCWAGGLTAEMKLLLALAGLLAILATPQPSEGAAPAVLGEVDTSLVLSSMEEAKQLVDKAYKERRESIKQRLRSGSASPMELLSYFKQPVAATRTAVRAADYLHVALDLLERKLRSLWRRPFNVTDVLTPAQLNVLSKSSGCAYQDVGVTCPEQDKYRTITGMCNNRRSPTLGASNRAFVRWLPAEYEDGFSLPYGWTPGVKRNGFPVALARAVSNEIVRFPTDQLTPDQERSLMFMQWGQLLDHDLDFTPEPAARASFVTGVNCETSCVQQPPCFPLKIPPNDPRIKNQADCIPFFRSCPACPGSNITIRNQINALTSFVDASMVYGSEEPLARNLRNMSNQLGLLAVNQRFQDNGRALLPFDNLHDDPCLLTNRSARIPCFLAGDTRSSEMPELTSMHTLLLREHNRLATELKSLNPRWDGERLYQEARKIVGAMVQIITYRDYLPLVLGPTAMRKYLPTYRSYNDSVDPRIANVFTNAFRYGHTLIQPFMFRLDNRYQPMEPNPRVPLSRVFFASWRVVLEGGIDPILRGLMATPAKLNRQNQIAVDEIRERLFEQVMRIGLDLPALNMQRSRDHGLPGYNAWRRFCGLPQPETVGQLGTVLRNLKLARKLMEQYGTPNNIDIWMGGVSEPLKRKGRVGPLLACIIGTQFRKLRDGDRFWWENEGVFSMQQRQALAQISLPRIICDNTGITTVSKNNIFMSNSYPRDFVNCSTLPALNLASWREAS

[1] = biological target: T2, Xanthine dehydrogenase/oxidase (Homo sapiens, UniProt P47989); assay: Inhibition of xanthine oxidase (unknown origin) assessed as superoxide generation measured for 20 mins by luminescence analysis using 50 uM xanthine as a substrate
How it was run: (§1)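 Xanthine/xanthine oxidase served as the oxidant source to check for assay interference. The buffer and pH matched the MPO Amplex Red assay. Inhibitors were tested over a range up to 100 μM.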

[2] = biological target: T2, Xanthine dehydrogenase/oxidase; assay: Inhibition of xanthine oxidase (unknown origin) assessed as superoxide generation upto 100 uM measured for 20 mins by luminescence analysis using 50 uM xanthine as a substrate; details: read-out: Imax; how it was run: as §1
[3] = Solubility of compound in water by nephelometry; type: physicochemical
[4] = biological target: T3, Myeloperoxidase (Homo sapiens) (UniProt P05164); details: 100 uM
T3 sequence (whole entry): T1 sequence (P05164 whole entry)

[5] = biological target: T3, Myeloperoxidase (Homo sapiens); details: 6 uM

T2 sequence (P47989 whole entry): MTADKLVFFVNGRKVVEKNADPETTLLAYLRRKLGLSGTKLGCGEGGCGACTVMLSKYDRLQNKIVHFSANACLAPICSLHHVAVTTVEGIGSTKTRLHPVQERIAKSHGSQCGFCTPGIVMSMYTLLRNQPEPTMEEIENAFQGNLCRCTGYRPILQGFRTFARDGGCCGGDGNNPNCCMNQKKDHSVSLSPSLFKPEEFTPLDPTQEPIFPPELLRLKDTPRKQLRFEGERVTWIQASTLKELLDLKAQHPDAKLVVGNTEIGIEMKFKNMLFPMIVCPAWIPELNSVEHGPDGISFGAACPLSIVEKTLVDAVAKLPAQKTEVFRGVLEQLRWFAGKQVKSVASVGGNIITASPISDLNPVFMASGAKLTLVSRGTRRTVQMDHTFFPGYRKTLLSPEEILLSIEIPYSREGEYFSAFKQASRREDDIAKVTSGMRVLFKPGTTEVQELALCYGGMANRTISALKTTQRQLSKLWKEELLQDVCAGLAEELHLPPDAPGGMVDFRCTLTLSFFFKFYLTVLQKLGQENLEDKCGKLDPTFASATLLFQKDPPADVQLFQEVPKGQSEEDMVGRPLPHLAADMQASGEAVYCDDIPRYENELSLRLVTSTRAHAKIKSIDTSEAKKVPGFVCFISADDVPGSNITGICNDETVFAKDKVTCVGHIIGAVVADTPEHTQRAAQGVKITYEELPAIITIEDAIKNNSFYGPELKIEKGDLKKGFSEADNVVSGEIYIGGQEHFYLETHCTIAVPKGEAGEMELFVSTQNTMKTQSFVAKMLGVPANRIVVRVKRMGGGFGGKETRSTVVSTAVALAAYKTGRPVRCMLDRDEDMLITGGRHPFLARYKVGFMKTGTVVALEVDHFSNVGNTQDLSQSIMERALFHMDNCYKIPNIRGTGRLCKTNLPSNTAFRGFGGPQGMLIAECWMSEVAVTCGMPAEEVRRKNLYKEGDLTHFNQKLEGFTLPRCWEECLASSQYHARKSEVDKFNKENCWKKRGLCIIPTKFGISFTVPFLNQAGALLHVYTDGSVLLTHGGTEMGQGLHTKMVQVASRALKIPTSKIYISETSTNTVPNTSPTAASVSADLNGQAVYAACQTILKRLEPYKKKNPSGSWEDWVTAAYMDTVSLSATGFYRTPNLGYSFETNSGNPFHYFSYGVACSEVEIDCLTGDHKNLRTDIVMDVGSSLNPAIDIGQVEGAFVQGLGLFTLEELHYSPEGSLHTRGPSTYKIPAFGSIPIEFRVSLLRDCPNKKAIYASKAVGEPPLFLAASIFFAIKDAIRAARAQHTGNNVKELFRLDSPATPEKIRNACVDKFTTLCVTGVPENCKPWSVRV

Row | SMILES | IC50 (Myeloperoxidase; read-out: IC50) [µM] | IC50 [1] | also measured
1 | CN(C)CCCn1c(=S)[nH]c2ccc(Cl)cc2c1=O.Cl | 0.8 |  | inhibition (Armoracia rusticana): inactive; IC50 ([1]; read-out: IC50): 15 µM; Emax [2]: 71%; solubility kinetic [3]: 90 µg/mL
2 | O=C(Nn1c(=S)[nH]c2ccc(F)cc2c1=O)c1cccc(F)c1 |  |  | inhibition (Armoracia rusticana): inactive
3 | CN(C)CCCn1c(=O)[nH]c2ccccc2c1=O |  | Not Active | IC50 (Myeloperoxidase): Not Active
4 | O=c1c2ccccc2[nH]c(=S)n1CCN1CCCCC1 | 0.4 | Not Active | 
5 | CN(C)CCCCCCn1c(=S)[nH]c2ccc(F)cc2c1=O | > 20 |  | IC50 ([1]; read-out: IC50): 18 µM; Emax [2]: 35%
6 | CN(C)CCCn1c(=S)[nH]c2cc(Cl)ccc2c1=O | 8 |  | IC50 ([1]; read-out: IC50): 4 µM; Emax [2]: 50%
7 | CN(C)CCCn1c(=S)[nH]c2ccc(F)cc2c1=O.Cl | 0.6 | Not Active | 
8 | O=c1c2ccccc2[nH]c(=S)n1CCCCCO | > 40 | Not Active | 
9 | CN(C)CCCCCn1c(=O)[nH]c2ccccc2c1=O | 10 | Not Active | 
10 | CC(C)n1c(=S)[nH]c2cc3c(cc2c1=O)OCCO3 | > 20 |  | IC50 ([1]; read-out: IC50): 4.5 µM; Emax [2]: 60%
11 | CCn1c(=S)[nH]c2ccc(F)cc2c1=O | 15 | Not Active | 
12 | O=C(Nn1c(=S)[nH]c2cc3c(cc2c1=O)OCCO3)c1ccc(C(F)(F)F)cc1 | 0.3 | Not Active | 
13 | O=C(NO)c1ccccc1O |  |  | inhibition [4]: Active
14 | CN(C)CCCn1c(=S)[nH]c2ccccc2c1=O | 1.3 |  | IC50 ([1]; read-out: IC50): 20 µM; Emax [2]: 20%
15 | CN(C)CCn1c(=S)[nH]c2ccccc2c1=O | 1.7 | Not Active | 
16 | CCN(CC)CCn1c(=S)[nH]c2ccccc2c1=O | 1.6 | Not Active | 
17 | CN(C)CCCn1c(=S)[nH]c2cc(F)c(F)cc2c1=O.Cl | 1.2 | Not Active | 
18 | CN(C)CCCn1c(=S)[nH]c2c(Cl)cc(Cl)cc2c1=O | > 20 | Not Active | 
19 | CN1CCN(CCCn2c(=S)[nH]c3ccccc3c2=O)CC1 | 1.4 | Not Active | 
20 | CN(C)CCCCn1c(=O)[nH]c2ccccc2c1=O | 10 | Not Active | 
21 | NNC(=O)c1ccc(N)cc1 |  |  | inhibition [5]: Active
